The values that follow come from ChEMBL document CHEMBL1275284, “Therapeutic potential of sulindac hydroxamic acid against human pancreatic and colonic cancer cells” (Eur J Med Chem, 2010).

Structures are written as SMILES. pIC50: −log10 of the molar value. The source made the active and inactive calls. The rule behind the calls is not given here.

Data set [1] relates to MIA PaCa-2. As to the kind of experiment: Cytotoxicity against human MIAPaCa2 cells after 72 hrs by WST-1 assay. In kind it is functional, cell-based. Conditions: MIA PaCa-2, 72 h.
The test system of data set [2] is MIA PaCa-2. Put plainly: Induction of apoptosis in human MIAPaCa2 cells assessed as change in Bax to Bcl2 mRNA expression ratio at 200 uM after 24 hrs by RT-PCR assay relative to control. It counts as functional, cell-based. Summed up: (§1)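 Cells exposed 24 h to 200 µM compound. bax and bcl-2 mRNA measured by semi-quantitative RT-PCR, normalized to GAPDH mRNA, and the bax:bcl-2 ratio compared with control. Mean ± SEM, n = 3.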

Data set [3] has as its system COLO 320. Put plainly: Induction of apoptosis in human COLO320 cells assessed as DNA internucleosomal fragmentation at 200 uM after 48 hrs relative to control. In kind it is functional, cell-based. Summed up: (§2)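 MIA PaCa-2 or COLO320 cells (DMEM, 10% FBS, 2.5% horse serum, 37 °C, 5% CO2) treated 48 h at 200 µM. Oligonucleosomal fragments in the cytoplasmic fraction measured, along with necrotic death, expressed relative to untreated control. Mean ± SEM, n = 3.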

Data set [4] can be described thus: Cytotoxicity against human COLO320 cells after 72 hrs by WST-1 assay. In kind it is functional, cell-based. Conditions: COLO 320, 72 h.
The test system of data set [5] is HUVEC. Put plainly: Antiangiogenic activity in HUVEC assessed as inhibition of VEGF-induced cell proliferation at 0.1 uM after 96 hrs by haemocytometry. Conditions: Homo sapiens. It counts as functional, cell-based.
The test system of data set [6] is COLO 320. Put plainly: Induction of apoptosis in human COLO320 cells assessed as increase in caspase 3/7 activation at 200 uM after 24 hrs by spectrofluorimetry relative to control. It counts as functional. The method in brief: (§3)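 Caspase 3/7 activity assayed after 24 h exposure of cells to 200 µM compound. Fluorescent signal of treated cells expressed as a ratio to that of vehicle-only untreated cells. Mean ± SEM, n = 3.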

Data set [7] deals with HUVEC. Put plainly: Antiangiogenic activity in HUVEC assessed as inhibition of bFGF-induced cell proliferation at 0.1 uM after 96 hrs by haemocytometry. It counts as functional, cell-based. Conditions: Homo sapiens.
Data set [8] relates to MIA PaCa-2. As to the kind of experiment: Induction of apoptosis in human MIAPaCa2 cells assessed as DNA internucleosomal fragmentation at 200 uM after 48 hrs relative to control. It counts as functional, cell-based. The method in brief:
as §2

In data set [9] the test system is HUVEC. As to the kind of experiment: Cytotoxicity against HUVEC at 0.1 uM after 96 hrs by trypan blue exclusion test. It counts as cell-based. Conditions: human.
Data set [10] concerns COLO 320. Put plainly: Induction of apoptosis in human COLO320 cells assessed as increase in Bax to Bcl2 mRNA expression ratio at 200 uM after 24 hrs by RT-PCR assay relative to control. In kind it is functional. The method in brief:
as §1

The subject of data set [11] is MIA PaCa-2. As to the kind of experiment: Induction of apoptosis in human MIAPaCa2 cells assessed as increase in caspase 3/7 activation at 200 uM after 24 hrs by spectrofluorimetry relative to control. In kind it is functional. The method in brief:
as §3

As to `CSc1ccc(C=C2C(C)=C(CC(=O)NO)c3cc(F)ccc32)cc1`, the pIC50 in the data set on MIA PaCa-2 [1] was 4.49; in data set [4] it was 5.22. In addition, the outcome in the data set with MIA PaCa-2 [2], in the data set on COLO 320 [3] and in the data set with MIA PaCa-2 [8] was inactive. For the same molecule, the outcome in the data set on HUVEC [5] and in the data set with HUVEC [7] was Active. Also, the “fold change (FC)” value in the data set on COLO 320 [6] and in the data set with MIA PaCa-2 [11] was 5 in each case. The Activity entry with HUVEC [9] is given as “Non-toxic”; with COLO 320 [10], 130%.

Turning to `CC1(C)OC(=O)C(c2cccc(F)c2)=C1c1ccc(S(C)(=O)=O)cc1`, the pIC50 (in the data set with MIA PaCa-2 [1]; in [4]) was below 3.70 each time.

On to `CSc1ccc(/C=C2/C(C)=C(CC(=O)O)c3cc(F)ccc32)cc1` [SULINDAC SULFIDE], for which the pIC50 with MIA PaCa-2 [1] was 3.84; in data set [4] it was 4.41. For the same molecule, the outcome with MIA PaCa-2 [2], in the data set with COLO 320 [3] and in the data set on MIA PaCa-2 [8] was inactive. For the same molecule, the result with HUVEC [5] and in the data set with HUVEC [7] was Active.

On to `CC1=C(CC(=O)NO)c2cc(F)ccc2C1=Cc1ccc(S(C)(=O)=O)cc1`, for which the pIC50 in the data set with MIA PaCa-2 [1] is 4.35; in data set [4], 4.58. In addition, the outcome in the data set with COLO 320 [3] and in the data set on MIA PaCa-2 [8] was inactive. Also, the outcome with HUVEC [5] and in the data set with HUVEC [7] was Active. Further, the “fold change (FC)” value in the data set on COLO 320 [6] and in the data set on MIA PaCa-2 [11] was 5 in each case. Besides, the Activity entry with HUVEC [9] is on record as “Non-toxic”.

As for `CC1=C(CC(=O)O)c2cc(F)ccc2/C1=C\c1ccc(S(C)(=O)=O)cc1` [EXISULIND], the pIC50 (in the data set on MIA PaCa-2 [1]; in data set [4]) was below 3.70 each time. Besides, the result in the data set with COLO 320 [3] and in the data set on MIA PaCa-2 [8] was inactive. Further, the result with HUVEC [5] and in the data set on HUVEC [7] was Active.

Consider `CC1=C(CC(=O)NO)c2cc(F)ccc2C1=Cc1ccc([S+](C)[O-])cc1` (stereo not drawn), for which the pIC50 in the data set with MIA PaCa-2 [1] is 4.19; in data set [4], 4.20. For the same molecule, the result in the data set on COLO 320 [3] and in the data set with MIA PaCa-2 [8] was inactive. Moreover, the outcome with HUVEC [5] and with HUVEC [7] was Active. The “fold change (FC)” value with COLO 320 [6] and in the data set with MIA PaCa-2 [11] was 5 in each case. In the data set with HUVEC [9], the Activity result is on record as “Non-toxic”.

Regarding `CC1=C(CC(=O)O)c2cc(F)ccc2/C1=C\c1ccc([S+](C)[O-])cc1` (stereo not drawn) [SULINDAC], the pIC50 (in the data set on MIA PaCa-2 [1]; in data set [4]) was below 3.70 throughout. For the same molecule, the outcome in the data set with COLO 320 [3] and in the data set on MIA PaCa-2 [8] was inactive.
